ChEMBL document CHEMBL3769358, “Arylboronic acids as dual-action FAAH and TRPV1 ligands” (Bioorg Med Chem Lett, 2016)

How the values were obtained:
[1] = biological target: T1, Transient receptor potential cation channel subfamily V member 1 (Homo sapiens, UniProt Q8NER1); test: Antagonist activity at recombinant human TRPV1 channel expressed in HEK293 cells assessed as inhibition of capsiacin-induced Ca2+ flux preincubated for 5 mins followed by capsiacin challenge by Fluo-4-AM dye based spectrofluorimetry; format: cell-based
T1 sequence (Q8NER1 whole entry): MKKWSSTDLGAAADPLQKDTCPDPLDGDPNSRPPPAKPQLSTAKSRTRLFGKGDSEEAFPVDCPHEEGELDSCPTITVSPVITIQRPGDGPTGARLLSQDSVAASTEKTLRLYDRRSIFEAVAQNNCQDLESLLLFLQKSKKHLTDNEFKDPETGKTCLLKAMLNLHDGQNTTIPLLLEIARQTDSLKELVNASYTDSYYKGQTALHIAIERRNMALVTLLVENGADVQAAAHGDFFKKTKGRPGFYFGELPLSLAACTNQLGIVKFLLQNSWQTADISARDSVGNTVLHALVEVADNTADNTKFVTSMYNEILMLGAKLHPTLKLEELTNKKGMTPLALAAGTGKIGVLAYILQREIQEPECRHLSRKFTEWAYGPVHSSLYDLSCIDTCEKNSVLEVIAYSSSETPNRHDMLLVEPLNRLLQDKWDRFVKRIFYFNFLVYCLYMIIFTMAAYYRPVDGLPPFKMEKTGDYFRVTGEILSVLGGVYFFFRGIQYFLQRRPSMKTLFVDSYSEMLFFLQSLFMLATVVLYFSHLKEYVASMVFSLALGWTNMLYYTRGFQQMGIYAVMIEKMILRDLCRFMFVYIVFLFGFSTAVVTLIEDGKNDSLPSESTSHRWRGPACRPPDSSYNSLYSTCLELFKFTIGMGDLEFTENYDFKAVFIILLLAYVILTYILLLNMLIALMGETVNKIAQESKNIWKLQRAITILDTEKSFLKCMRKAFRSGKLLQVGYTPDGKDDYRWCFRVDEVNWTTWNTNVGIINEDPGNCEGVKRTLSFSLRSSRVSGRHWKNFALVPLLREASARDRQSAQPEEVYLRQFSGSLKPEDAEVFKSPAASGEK
Outline: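 Fluo-4-loaded HEK293 cells stably expressing human TRPV1, in Tyrode's buffer pH 7.4, read at 25 °C (ex 488/em 516 nm). Test compound added to the cuvette 5 min before 0.1 µM capsaicin. IC50 taken as half-maximal inhibition of capsaicin-induced [Ca2+]i rise, calculated in GraphPad; mean of n = 4.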

[2] = biological target: T1, Transient receptor potential cation channel subfamily V member 1; test: Agonist activity at recombinant human TRPV1 channel expressed in HEK293 cells assessed as increase in intracellular Ca2+ concentration by Fluo-4-AM dye based spectrofluorimetry relative to ionomycin; format: cell-based
Outline: (§1)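 HEK293 cells stably expressing human TRPV1, grown in MEM with non-essential amino acids, 10% FBS and 2 mM glutamine at 37 °C, 5% CO2. Cells loaded 1 h at room temperature with Fluo-4-AM (4 µM), washed into Tyrode's buffer pH 7.4, about 100,000 cells per stirred cuvette. Fluorescence (ex 488/em 516 nm) read at 25 °C. Efficacy normalised to 4 µM ionomycin, with wild-type HEK293 response subtracted when significant. EC50 from GraphPad; n = 4.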

[3] = biological target: T2, Fatty-acid amide hydrolase 1 (Rattus norvegicus, UniProt P97612); test: Inhibition of rat brain FAAH assessed as hydrolysis of [14C]AEA to [14C]Ethanolamine incubated for 30 mins by scintillation counting method
T2 sequence (P97612 whole entry): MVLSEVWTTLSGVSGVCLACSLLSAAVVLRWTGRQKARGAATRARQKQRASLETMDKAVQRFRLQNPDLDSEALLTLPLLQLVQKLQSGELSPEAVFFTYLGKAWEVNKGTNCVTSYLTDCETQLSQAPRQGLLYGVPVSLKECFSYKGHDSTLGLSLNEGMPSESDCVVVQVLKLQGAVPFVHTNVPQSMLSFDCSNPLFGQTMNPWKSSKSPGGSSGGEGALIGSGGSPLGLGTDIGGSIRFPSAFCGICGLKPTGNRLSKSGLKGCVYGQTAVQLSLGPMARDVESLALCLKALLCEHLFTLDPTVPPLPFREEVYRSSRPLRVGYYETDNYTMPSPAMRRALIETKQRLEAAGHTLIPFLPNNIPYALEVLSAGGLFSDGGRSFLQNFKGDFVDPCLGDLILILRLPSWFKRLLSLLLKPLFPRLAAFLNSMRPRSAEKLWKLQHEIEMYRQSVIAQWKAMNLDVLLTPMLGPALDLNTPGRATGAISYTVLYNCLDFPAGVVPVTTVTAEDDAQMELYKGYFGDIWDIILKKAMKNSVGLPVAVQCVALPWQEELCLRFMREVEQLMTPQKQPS

[4] = biological target: T1, Transient receptor potential cation channel subfamily V member 1; test: Agonist activity at recombinant human TRPV1 channel expressed in HEK293 cells assessed as increase in intracellular Ca2+ concentration by Fluo-4-AM dye based spectrofluorimetry; format: cell-based; outline: as §1
[5] = biological target: T1, Transient receptor potential cation channel subfamily V member 1; test: Antagonist activity at recombinant human TRPV1 channel expressed in HEK293 cells assessed as inhibition of capsiacin-induced Ca2+ flux by Fluo-4 dye based spectrofluorimetry assay

| SMILES | IC50 [1] | Efficacy [2] | IC50 [3] | EC50 [4] | IC50 [5] |
| --- | --- | --- | --- | --- | --- |
| OB(O)c1ccc(-c2ccccc2)cc1 [BIPHENYLBORONIC ACID] | > 10000 nM | < 10% | 790 nM | – | – |
| O=C(CCCCCc1ccccc1)Nc1ccc(B(O)O)cc1 | > 10000 nM | < 10% | 570 nM | – | – |
| O=C(Cc1ccccc1)NCCCCCCCc1ccccc1 | 1210 nM | 54.6% | > 10000 nM | 660 nM | – |
| O=C(/C=C/c1ccc(Cl)cc1)Nc1ccc(B(O)O)cc1 | 1390 nM | < 10% | 560 nM | – | – |
| O=C(Cc1ccc(B(O)O)cc1)NCCCCCCCc1ccccc1 | 370 nM | 52.5% | 250 nM | 370 nM | – |
| CCCCCCCCCc1ccc(B(O)O)cc1 | > 10000 nM | < 10% | 2920 nM | – | – |
| O=C(Cc1ccc(B(O)O)cc1)NCc1ccc(-c2ccccc2)cc1 | 5530 nM | 27.4% | 280 nM | 310 nM | – |
| O=C(NCCCCc1ccccc1)c1ccc(B(O)O)cc1 | > 10000 nM | < 10% | 580 nM | – | – |
| CCCCCCCC/C=C\CCCCCCCC(=O)NCc1ccc(B(O)O)cc1 | 47 nM | 42.2% | > 10000 nM | 22 nM | – |
| O=C(Oc1ccc(C(F)(F)F)cc1)N1CCN(c2ncccc2C(F)(F)F)CC1 | – | < 10% | – | – | – |
| COc1cc(CNC(=O)CCCCCCCc2ccccc2)ccc1B(O)O | 34 nM | 62.5% | 1770 nM | 51 nM | – |
| O=C(NCCc1ccc(O)cc1)c1ccc(B(O)O)cc1 | > 10000 nM | < 10% | > 10000 nM | – | – |
| O=C(CCc1ccccc1)NCc1ccc(B(O)O)cc1 | 230 nM | 60.2% | > 10000 nM | 320 nM | – |
| COc1cc(CNC(=O)CCCCCc2ccccc2)ccc1B(O)O | 1530 nM | 59.3% | 1320 nM | 1460 nM | – |
| O=C(Cc1ccc(B(O)O)cc1)NCCCCCc1ccccc1 | 2530 nM | 62.8% | 630 nM | 2250 nM | – |
| O=C(NCc1ccccc1)c1ccc(B(O)O)cc1 | > 10000 nM | < 10% | 2870 nM | – | – |
| O=C(Cc1ccc(B(O)O)cc1)NCCCCc1ccccc1 | 2190 nM | 44.9% | 1170 nM | 1990 nM | – |
| O=C(Cc1ccc(O)cc1)NCCCCCCCc1ccccc1 | 260 nM | 64.7% | – | 170 nM | – |
| O=C(NCc1ccc(-c2ccccc2)cc1)c1ccc(B(O)O)cc1 | > 10000 nM | < 10% | 1860 nM | – | – |

| SMILES | IC50 [1] | Efficacy [2] | IC50 [3] | EC50 [4] | IC50 [5] |
| --- | --- | --- | --- | --- | --- |
| COc1cc(CNC(=O)Nc2ccc(C(C)(C)C)cc2)ccc1B(O)O | 8110 nM | < 10% | 4280 nM | – | – |
| CC(C)(C)c1ccc(NC(=O)NCc2ccc(B(O)O)cc2)cc1 | 4130 nM | < 10% | 1990 nM | – | – |
| O=C(/C=C/c1ccc(Cl)cc1)Nc1cccc(B(O)O)c1 | 41 nM | < 10% | > 10000 nM | – | – |
| CC(C)(C)c1ccc(NC(=O)Nc2ccc(B(O)O)cc2)cc1 | 1950 nM | < 10% | > 10000 nM | – | – |
| O=C(CCCCCCCc1ccccc1)Nc1ccc(B(O)O)cc1 | > 10000 nM | < 10% | 390 nM | – | – |
| CC(C)(C)c1ccc(NC(=O)Cc2ccc(B(O)O)cc2)cc1 | > 10000 nM | < 10% | > 10000 nM | – | – |
| CCCCC/C=C\C/C=C\C/C=C\C/C=C\CCCC(=O)NCCc1c[nH]c2ccc(O)cc12 | – | < 10% | – | – | – |
| COc1cccc(NC(=O)/C=C/c2ccc(Cl)cc2)c1 | 190 nM | < 10% | > 10000 nM | – | 270 nM |
| O=C(NCc1ccc(B(O)O)cc1)c1ccc(-c2ccccc2)cc1 | 7110 nM | 22% | 330 nM | 4230 nM | – |
| O=C(Cc1ccc(B(O)O)cc1)NCc1ccccc1 | > 10000 nM | < 10% | > 10000 nM | – | – |
| O=C(/C=C/c1ccc(Cl)cc1)NCc1ccc(B(O)O)cc1 | > 10000 nM | < 10% | 1510 nM | – | – |
| O=C(CCCCCc1ccccc1)NCc1ccc(B(O)O)cc1 | 2890 nM | 41.1% | 1080 nM | 1530 nM | – |
| CC(C)(C)c1ccc(C(=O)Nc2ccc(B(O)O)cc2)cc1 | 780 nM | 39.3% | > 10000 nM | 520 nM | – |
| CC(C)(C)c1ccc(NC(=O)c2ccc(B(O)O)cc2)cc1 | 750 nM | < 10% | 5500 nM | – | – |
| O=C(Cc1ccc(-c2ccccc2)cc1)Nc1ccc(B(O)O)cc1 | > 10000 nM | < 10% | > 10000 nM | – | – |
| CCCCCCCC/C=C\CCCCCCCC(=O)NCc1ccc(B(O)O)c(OC)c1 | 32 nM | 49.2% | > 10000 nM | 20 nM | – |
| O=C(CCCCCCCc1ccccc1)NCc1ccc(B(O)O)cc1 | 500 nM | 54.7% | 470 nM | 1000 nM | – |
| O=C(Nc1ccc(-c2ccccc2)cc1)c1ccc(B(O)O)cc1 | > 10000 nM | 12.5% | 150 nM | 3970 nM | – |
| O=C(NCCCCCc1ccccc1)c1ccc(B(O)O)cc1 | > 10000 nM | < 10% | 180 nM | – | – |
